We go through six molecules from ChEMBL document CHEMBL1126660, “Nonpeptide angiotensin II antagonists: N-phenyl-1H-pyrrole derivatives are angiotensin II receptor antagonists” (J Med Chem, 1993).

The species named for assay [1] is Oryctolagus cuniculus. Put plainly: Compound was evaluated for antagonism of angiotensin II induced contraction of rabbit aorta rings. The format is functional. The note with it: read-out: pA2 (converted). Summed up:
(§1)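 Paired rabbit aortic rings: control ring given increasing AII concentrations at 30-min intervals; second ring given AII with antagonist added 5 min beforehand. Responses expressed as % of control ring maximal contraction; pD2 for AII from concentration-response curves, pA2 by Schild analysis.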

Assay [2] deals with T1, Type-2 angiotensin II receptor (Rattus norvegicus, UniProt P35351).
T1 sequence (P35351 whole entry): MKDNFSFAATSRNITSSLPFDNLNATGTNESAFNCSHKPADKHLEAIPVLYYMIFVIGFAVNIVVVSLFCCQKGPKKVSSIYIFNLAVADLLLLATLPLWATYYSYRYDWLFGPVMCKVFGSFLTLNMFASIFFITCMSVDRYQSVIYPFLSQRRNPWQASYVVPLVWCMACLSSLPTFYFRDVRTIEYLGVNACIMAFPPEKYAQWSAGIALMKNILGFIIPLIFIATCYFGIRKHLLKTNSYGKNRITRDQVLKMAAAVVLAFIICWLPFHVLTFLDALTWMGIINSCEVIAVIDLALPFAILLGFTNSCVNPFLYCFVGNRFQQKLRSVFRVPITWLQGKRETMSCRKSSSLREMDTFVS
As to the kind of experiment: Activity against low affinity Angiotensin II receptor, type 2 was measured from the ability to inhibit [125I]angiotensin II binding to rat uterine membrane.

In assay [3] the target is T2, Type-1 angiotensin II receptor B (Rattus norvegicus, UniProt P29089).
T2 sequence (P29089 whole entry): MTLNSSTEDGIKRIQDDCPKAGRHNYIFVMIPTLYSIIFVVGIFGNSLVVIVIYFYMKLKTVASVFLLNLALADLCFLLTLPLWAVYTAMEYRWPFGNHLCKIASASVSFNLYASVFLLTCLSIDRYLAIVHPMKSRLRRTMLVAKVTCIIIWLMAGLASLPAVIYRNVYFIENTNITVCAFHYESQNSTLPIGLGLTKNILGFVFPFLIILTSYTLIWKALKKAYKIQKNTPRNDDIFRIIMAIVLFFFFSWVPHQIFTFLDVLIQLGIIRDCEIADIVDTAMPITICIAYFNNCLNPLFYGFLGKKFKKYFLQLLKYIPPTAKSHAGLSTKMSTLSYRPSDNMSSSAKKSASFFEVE
Put plainly: Activity against high affinity Angiotensin II receptor, type 1 was measured from the ability to inhibit [125I]angiotensin II binding to rat uterine membrane.

Assay [4] is filed under the species Oryctolagus cuniculus. Put plainly: Evaluated for antagonism of angiotensin II induced contraction of rabbit aorta rings. The format is functional. The note with it: read-out: pA2 (converted). An outline of the steps:
as §1

Consider `CCCCc1nc(Cl)c(CO)n1Cc1ccc(-n2cccc2C(=O)O)cc1`, for which the Kb in assay [1] was 1260 nM.

For the molecule `CCCCc1nc(CCCC)n(Cc2ccc(-n3ccc(-c4nnn[nH]4)c3)cc2)n1`, the IC50 (commonly the concentration that inhibits the measured activity by half) in assay [2] was determined as 220000 nM.

With `CCCCc1nc(Cl)c(CO)n1Cc1ccc(-c2ccccc2C(=O)O)cc1`, the IC50 in assay [3] stood at 170 nM; in assay [2] it was 3300 nM.

Take `CCCCc1nc(CCCC)n(Cc2ccc(-n3c(Cl)cc(Cl)c3-c3nnn[nH]3)cc2)n1`: the 50% inhibitory concentration (IC50) in assay [3] came to 52 nM; in assay [2], 810000 nM. Further, the Kb in assay [4] was 20 nM.

Turning to `CCCCc1nc(CCCC)n(Cc2ccc(-c3ccccc3-c3nnn[nH]3)cc2)n1`, the IC50 in assay [3] is 6.5 nM.

Regarding `CCCCc1nc(Cl)c(CO)n1Cc1ccc(-c2ccccc2-c2nnn[nH]2)cc1` [LOSARTAN], the Kb in assay [1] is 7.94 nM.
